This note sets out measurements from ChEMBL document CHEMBL4138248, “Discovery of naphtho[1,2-d]oxazole derivatives as potential anti-HCV agents through inducing heme oxygenase-1 expression” (Eur J Med Chem, 2018).

The first data set relates to Hepatitis C virus. Put plainly: Antiviral activity against HCV Con1 infected in human Ava5 cells assessed as inhibition of viral RNA replication after 3 days by RT-qPCR method. In kind it is functional, organism-based, Hepacivirus hominis. Conditions: isolate Con1, Ava5, 72 h. An outline of the steps: (§1)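 Ava5 cells (Huh-7 hepatoma cells carrying an HCV replicon, grown in DMEM/10% FBS with 1 mg·mL⁻¹ G418) were treated for 3 days with a range of concentrations. HCV RNA was measured by RT-qPCR and normalized to cellular gapdh mRNA. Values are mean ± SD of three independent experiments, each in triplicate.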
For orientation: Real-time PCR tracks product formation cycle by cycle.
One may read the EC50 as the concentration giving half of the maximal effect. Regarding `Cc1ccc2nc(Nc3ccc([N+](=O)[O-])cc3)sc2c1`, the EC50 was 8 µM.

In another data set the test system is Hepatitis C virus. In words: Antiviral activity against HCV infected in human Ava5 cells assessed as inhibition of viral RNA replication after 3 days by RT-qPCR method. In kind it is functional, organism-based, Hepacivirus hominis. To be noted: Ava5, 72 h. An outline of the steps:
as §1
Usually IC50 stands for the concentration needed to halve the response being measured. For the compound `NC(=O)c1ncn([C@@H]2O[C@H](CO)[C@@H](O)[C@H]2O)n1` [RIBAVIRIN], the IC50 was 13.2 µM.

For `COc1ccc(Nc2cc3oc(-c4ccccc4)nc3c3ccccc23)cc1`, the concentration for half-maximal inhibition (IC50) worked out at 3.27 µM.

On to `Clc1ccc(Nc2cc3oc(-c4ccc(Cl)cc4)nc3c3ccccc23)cc1`, for which the half-maximal inhibitory concentration (IC50) worked out at 17.8 µM.

In a further data set the test system is Hepatitis C virus. In words: Antiviral activity against HCV infected in human Huh7 cells assessed as inhibition of viral RNA replication after 3 days by RT-qPCR method. In kind it is functional, organism-based, Hepacivirus hominis. To be noted: Huh-7, 72 h.
For the compound `COc1cc(NCc2cc3ccccc3oc2=O)cc(OC)c1OC`, the concentration for a half-maximal effect (EC50) stood at 12 µM.

Tested on in another data set: not listed separately
In words: Cytotoxicity against human Ava5 cells assessed as decrease in cell viability after 72 hrs by XTT assay. In kind it is cell-based.
Details: not given
An outline of the steps:
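XTT assay on […] Ava5 cells at 5×10^3 per well with serial dilutions for 72 h at 37 °C in 5% CO₂. CC50 is the concentration giving 50% growth inhibition.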
(In general: Tetrazolium dyes change colour on reduction, which living cells bring about.)
In general, CC50 refers to the concentration at which the toxic effect on the cells reaches its halfway point. As to `NC(=O)c1ncn([C@@H]2O[C@H](CO)[C@@H](O)[C@H]2O)n1` [RIBAVIRIN], the CC50 at 72 h worked out at 106 µM.

With `COc1ccc(Nc2cc3oc(-c4ccccc4)nc3c3ccccc23)cc1`, the half-maximal cytotoxic concentration (CC50) at 72 h was 158 µM.

For `Clc1ccc(Nc2cc3oc(-c4ccc(Cl)cc4)nc3c3ccccc23)cc1`, the half-maximal cytotoxic concentration (CC50) at 72 h is 83.7 µM.

Another data set relates to Hepatitis C virus. Put plainly: Antiviral activity against HCV infected in human Ava5 cells assessed as inhibition of viral RNA replication at 20 uM after 3 days by RT-qPCR method relative to control. In kind it is functional, Hepacivirus hominis. To be noted: Ava5, 72 h. Put shortly:
(§2)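 Ava5 replicon cells were exposed to 5 or 20 μM for 3 days, starting from 10 mM DMSO stocks diluted in medium. HCV RNA was quantified by RT-qPCR against gapdh and expressed as % inhibition relative to untreated control. Ribavirin was the reference drug. Mean ± SD of three independent experiments.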
As a reminder, the inhibition is the relative decrease from the control value, in per cent. Take `NC(=O)c1ncn([C@@H]2O[C@H](CO)[C@@H](O)[C@H]2O)n1` [RIBAVIRIN]: the inhibition at 20 µM stood at 65.7%.

On to `COc1ccc(Nc2cc3oc(-c4ccccc4)nc3c3ccccc23)cc1`, for which the inhibition at 20 µM was determined as 86.7%.

Take `CN(c1ccccc1)c1cc2oc(-c3ccccc3)nc2c2ccccc12`: the inhibition at 20 µM is 2.31%.

Regarding `c1ccc(Nc2cc3oc(-c4ccccc4)nc3c3ccccc23)cc1`, the inhibition at 20 µM came to 4.28%.

Take `Clc1ccc(Nc2cc3oc(-c4ccc(Cl)cc4)nc3c3ccccc23)cc1`: the inhibition at 20 µM was 55.2%.

With `c1ccc(Nc2cc3oc(-c4ccco4)nc3c3ccccc23)cc1`, the inhibition at 20 µM worked out at 2.53%.

As for `Clc1ccc(Nc2cc3oc(-c4ccccc4)nc3c3ccccc23)cc1`, the inhibition at 20 µM is 3.53%.

Regarding `CN(c1ccccc1)c1cc2oc(-c3ccco3)nc2c2ccccc12`, the inhibition at 20 µM amounted to 3.54%.

For `COc1ccc(-c2nc3c(cc(Nc4ccc(Cl)cc4)c4ccccc43)o2)cc1`, the inhibition at 20 µM came out at 8.5%.

Turning to `CN(c1ccccc1)c1cc2oc(-c3ccc(Cl)cc3)nc2c2ccccc12`, the inhibition at 20 µM stood at 5.12%.

For the compound `COc1ccc(-c2nc3c(cc(N(C)c4ccccc4)c4ccccc43)o2)cc1`, the inhibition at 20 µM was determined as 3.21%.

Tested on in another data set: not listed separately
In words: Cytotoxicity against human Ava5 cells assessed as cell viability at 200 uM after 72 hrs by XTT assay relative to control. Conditions: read-out: Activity. In kind it is cell-based. Put shortly:
(§3)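 XTT viability assay run alongside the antiviral assays. Ava5 cells were plated at 5×10^3 per well and exposed to 20 or 200 μM for 72 h at 37 °C in humidified 5% CO₂. Viability is expressed as % of untreated cells.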
Consider `NC(=O)c1ncn([C@@H]2O[C@H](CO)[C@@H](O)[C@H]2O)n1` [RIBAVIRIN], for which the viability at 72 h, 200 µM came to 26.8%.

Turning to `COc1ccc(Nc2cc3oc(-c4ccccc4)nc3c3ccccc23)cc1`, the viability at 72 h, 200 µM was 37.1%.

For `CN(c1ccccc1)c1cc2oc(-c3ccccc3)nc2c2ccccc12`, the viability at 72 h, 200 µM is 25.5%.

In the case of `c1ccc(Nc2cc3oc(-c4ccccc4)nc3c3ccccc23)cc1`, the viability at 72 h, 200 µM came out at 25.5%.

As to `Clc1ccc(Nc2cc3oc(-c4ccc(Cl)cc4)nc3c3ccccc23)cc1`, the viability at 72 h, 200 µM was found to be 27.5%.

Consider `c1ccc(Nc2cc3oc(-c4ccco4)nc3c3ccccc23)cc1`, for which the viability at 72 h, 200 µM worked out at 31.5%.

For the compound `Clc1ccc(Nc2cc3oc(-c4ccccc4)nc3c3ccccc23)cc1`, the viability at 72 h, 200 µM worked out at 93%.

Take `CN(c1ccccc1)c1cc2oc(-c3ccco3)nc2c2ccccc12`: the viability at 72 h, 200 µM stood at 40.6%.

In the case of `COc1ccc(-c2nc3c(cc(Nc4ccc(Cl)cc4)c4ccccc43)o2)cc1`, the viability at 72 h, 200 µM was found to be 23.4%.

Consider `CN(c1ccccc1)c1cc2oc(-c3ccc(Cl)cc3)nc2c2ccccc12`, for which the viability at 72 h, 200 µM is 29.6%.

Take `COc1ccc(-c2nc3c(cc(N(C)c4ccccc4)c4ccccc43)o2)cc1`: the viability at 72 h, 200 µM was found to be 54%.

Tested on in a further data set: not listed separately
In words: Selectivity index, ratio of CC50 for human Ava5 cells to IC50 for HCV. To be noted: read-out: Ratio CC50/IC50. In kind it is toxicity. Put shortly: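 SI = CC50/IC50. CC50 comes from 72 h XTT in […] Ava5 cells. IC50 is the concentration giving 50% inhibition of HCV, measured by RT-qPCR after 3 days in Ava5 cells.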
With `NC(=O)c1ncn([C@@H]2O[C@H](CO)[C@@H](O)[C@H]2O)n1` [RIBAVIRIN], the selectivity ratio stood at 8.08.

For `COc1ccc(Nc2cc3oc(-c4ccccc4)nc3c3ccccc23)cc1`, the selectivity ratio was 48.4.

For `Clc1ccc(Nc2cc3oc(-c4ccc(Cl)cc4)nc3c3ccccc23)cc1`, the selectivity ratio is 4.71.

Tested on in a further data set: not listed separately
In words: Cytotoxicity against human Ava5 cells assessed as cell viability at 20 uM after 72 hrs by XTT assay relative to control. Type of data set: cell-based. Conditions: read-out: Activity. Put shortly:
as §3
As to `NC(=O)c1ncn([C@@H]2O[C@H](CO)[C@@H](O)[C@H]2O)n1` [RIBAVIRIN], the viability at 72 h, 20 µM is 71.4%.

As for `COc1ccc(Nc2cc3oc(-c4ccccc4)nc3c3ccccc23)cc1`, the viability at 72 h, 20 µM was 92.7%.

For `CN(c1ccccc1)c1cc2oc(-c3ccccc3)nc2c2ccccc12`, the viability at 72 h, 20 µM is 82.3%.

On to `c1ccc(Nc2cc3oc(-c4ccccc4)nc3c3ccccc23)cc1`, for which the viability at 72 h, 20 µM worked out at 87%.

Regarding `Clc1ccc(Nc2cc3oc(-c4ccc(Cl)cc4)nc3c3ccccc23)cc1`, the viability at 72 h, 20 µM came to 60.2%.

As to `c1ccc(Nc2cc3oc(-c4ccco4)nc3c3ccccc23)cc1`, the viability at 72 h, 20 µM was 81.2%.

Turning to `Clc1ccc(Nc2cc3oc(-c4ccccc4)nc3c3ccccc23)cc1`, the viability at 72 h, 20 µM turned out to be 107%.

Regarding `CN(c1ccccc1)c1cc2oc(-c3ccco3)nc2c2ccccc12`, the viability at 72 h, 20 µM is 88.8%.

On to `COc1ccc(-c2nc3c(cc(Nc4ccc(Cl)cc4)c4ccccc43)o2)cc1`, for which the viability at 72 h, 20 µM stood at 83.7%.

As to `CN(c1ccccc1)c1cc2oc(-c3ccc(Cl)cc3)nc2c2ccccc12`, the viability at 72 h, 20 µM is 94.7%.

For `COc1ccc(-c2nc3c(cc(N(C)c4ccccc4)c4ccccc43)o2)cc1`, the viability at 72 h, 20 µM came to 69.2%.

A further data set concerns Hepatitis C virus. In words: Antiviral activity against HCV infected in human Ava5 cells assessed as inhibition of viral RNA replication at 5 uM after 3 days by RT-qPCR method relative to control. Type of data set: functional, Hepacivirus hominis. To be noted: Ava5, 72 h. An outline of the steps:
as §2
Regarding `NC(=O)c1ncn([C@@H]2O[C@H](CO)[C@@H](O)[C@H]2O)n1` [RIBAVIRIN], the inhibition at 5 µM amounted to 31.2%.

On to `COc1ccc(Nc2cc3oc(-c4ccccc4)nc3c3ccccc23)cc1`, for which the inhibition at 5 µM stood at 75.5%.

Regarding `CN(c1ccccc1)c1cc2oc(-c3ccccc3)nc2c2ccccc12`, the inhibition at 5 µM worked out at 1.5%.

On to `c1ccc(Nc2cc3oc(-c4ccccc4)nc3c3ccccc23)cc1`, for which the inhibition at 5 µM was 3.51%.

As for `Clc1ccc(Nc2cc3oc(-c4ccc(Cl)cc4)nc3c3ccccc23)cc1`, the inhibition at 5 µM amounted to 8.1%.

Consider `c1ccc(Nc2cc3oc(-c4ccco4)nc3c3ccccc23)cc1`, for which the inhibition at 5 µM was found to be 1.8%.

Regarding `Clc1ccc(Nc2cc3oc(-c4ccccc4)nc3c3ccccc23)cc1`, the inhibition at 5 µM is 1.2%.

For the compound `CN(c1ccccc1)c1cc2oc(-c3ccco3)nc2c2ccccc12`, the inhibition at 5 µM turned out to be 2.9%.

As for `COc1ccc(-c2nc3c(cc(Nc4ccc(Cl)cc4)c4ccccc43)o2)cc1`, the inhibition at 5 µM was determined as 4.5%.

Consider `CN(c1ccccc1)c1cc2oc(-c3ccc(Cl)cc3)nc2c2ccccc12`, for which the inhibition at 5 µM came out at 4.2%.

Turning to `COc1ccc(-c2nc3c(cc(N(C)c4ccccc4)c4ccccc43)o2)cc1`, the inhibition at 5 µM is 2.5%.
